Source: PubChem (Broad Institute)
E-selectin induc: E-selectin induction on HUVECs; P16581; HUVEC E-selectin immunofluorescence imaging; normalized: neutral wells 0, TNF-alpha wells 100; activation, % at 7.58 µM; actives 0.37% (n = 260,000); AID 686992;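 active = mean E-selectin-positive cell signal at least 10% of the positive control, reached in at least 60% of replicates, without over 20% cell loss; inconclusive = no rule given, readout overlaps actives, possibly toxicity-flagged; inactive = the rest, including those meeting only one limit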
Target sequence (P16581 whole entry, looked up): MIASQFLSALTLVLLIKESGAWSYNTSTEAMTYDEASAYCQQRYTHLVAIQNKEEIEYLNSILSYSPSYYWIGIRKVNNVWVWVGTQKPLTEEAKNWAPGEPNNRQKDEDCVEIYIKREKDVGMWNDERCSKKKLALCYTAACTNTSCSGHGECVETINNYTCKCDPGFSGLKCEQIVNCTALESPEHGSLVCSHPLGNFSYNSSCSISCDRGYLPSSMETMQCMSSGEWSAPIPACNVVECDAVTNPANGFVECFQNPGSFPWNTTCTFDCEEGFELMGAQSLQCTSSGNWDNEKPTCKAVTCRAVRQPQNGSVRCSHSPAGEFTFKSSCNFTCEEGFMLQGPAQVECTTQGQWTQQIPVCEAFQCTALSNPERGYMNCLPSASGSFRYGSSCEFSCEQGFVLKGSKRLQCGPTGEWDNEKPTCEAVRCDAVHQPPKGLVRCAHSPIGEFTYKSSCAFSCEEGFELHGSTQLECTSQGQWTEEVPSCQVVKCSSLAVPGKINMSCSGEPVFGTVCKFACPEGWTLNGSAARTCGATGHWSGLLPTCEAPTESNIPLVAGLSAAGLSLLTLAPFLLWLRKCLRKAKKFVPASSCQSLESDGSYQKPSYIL
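Test system: HUVEC | Signal: Immunofluorescence imaging | Read-out: Percent E-selectin-positive cells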
DENV2 CPE: inhibitors of DENV2 cytopathic effect | actives 1.7% (n = 350,000) | CPE inhibition, % at 9.99 µM | DENV2-infected cells, cytopathic effect rescue, plate reader; in the data active = CPE inhibition above about 20%, passing the limit was not always enough; inconclusive = no clear call, values can overlap the other calls; tested in BHK-21 cells
SIRT5 block: inhibitors of human sirtuin-5 desuccinylase | Purified SirT5, succinyl-peptide AMC, trypsin-coupled fluorescence | inhibition, % at 15 µM | actives 1.1% (n = 330,000) | AID 652115; in the data active = inhibition above about 15%; inconclusive = no clear call, values can overlap the other calls
Each line names hits and unclear results; the compound was inactive in the other large screens. This is a sample that favours compounds with a hit; in the whole collection about 2.9% have one here.

CC(C)C(=O)NN(C(=O)c1ccccc1)c1ccccc1	none (no result: E-selectin induc)
CCCn1c(=O)c(C(=O)NNS(=O)(=O)c2ccc(NC(=O)OC)cc2)c(O)c2ccccc21	none
Cc1c(OCC(=O)N[C@@H](Cc2ccccc2)C(=O)O)ccc2c3c(c(=O)oc12)CCC3	none (no result: E-selectin induc)
COc1ccc(CCNC(=O)c2cc(CC(C)C)on2)cc1OC	SIRT5 block 15
COc1ccc2oc(C(=O)OC(C)C(=O)N3CCC(C)CC3)c(C)c2c1 (centres undefined)	DENV2 CPE 34 (no result: E-selectin induc)
CCS(=O)(=O)N1CCCCN2[C@H](C1)[C@@H](c1ccc(C#CC(C)(C)O)cc1)[C@@H]2CO	none
O=C(c1ccc([N+](=O)[O-])cc1)N(c1ccccn1)c1ccccn1	SIRT5 block 20.4 (no result: E-selectin induc)
COc1ccc(C(=O)Nc2cc(C)c(NC(=O)c3ccccn3)cn2)cc1	none (no result: E-selectin induc)
CCC(=O)N(C)C[C@H]1Oc2ncc(C#CC(C)(C)O)cc2C(=O)N([C@H](C)CO)C[C@@H]1C	none
CO[C@@H]1CN(C)C(=O)c2ccc(NS(=O)(=O)c3ccc(C)cc3)cc2OC[C@@H](C)NC[C@@H]1C	none
CCCC#Cc1cnc2c(c1)C(=O)N([C@H](C)CO)C[C@@H](C)[C@@H](CN(C)C(=O)c1cccnc1)O2	none
COc1ccccc1OCCC(=O)Nc1nc(C)cs1	none
CCCn1c(C(O)c2ccc3c(c2)OCO3)nc2ccccc21 (centres undefined)	none (no result: E-selectin induc)
C=C[C@@H](COC(=O)c1ccc([N+](=O)[O-])cc1)N(Cc1ccc(OC)cc1)S(=O)(=O)c1ccc(Br)cc1	DENV2 CPE 23.9 (no result: E-selectin induc)
COC(CN(C)C(=O)C1CCC(CNS(=O)(=O)c2ccc(C)cc2)CC1)OC (centres undefined)	none
COc1ccc(Cc2c(-c3ccccc3)nc3ccc(C)cn23)c(C)c1	none
C[C@@H]1CN([C@@H](C)CO)C(=O)c2cccc(NS(=O)(=O)c3cn(C)cn3)c2O[C@H]1CN(C)Cc1ccncc1	E-selectin induc 53.4
CC(C)NC(=O)N1CCC(c2nc3ccccc3s2)CC1	none (no result: E-selectin induc)
COc1ccc(CNC(=O)C/C(C)=N/NC(=O)COc2ccccc2)cc1	none
O=S(=O)(c1ccc2c(c1)OCCO2)N1CCN(S(=O)(=O)c2ccccn2)CC1	none (no result: SIRT5 block)
O=C(NC1CCOC1)c1ccc(OC2CCN(CCc3ccccc3)CC2)cc1 (centres undefined)	none (no result: E-selectin induc)
CC1CCc2c(sc(NC(=O)C(=O)NCc3ccco3)c2C#N)C1 (centres undefined)	none (no result: E-selectin induc, DENV2 CPE)
COc1ccc(N2CCN(C(=O)CCc3cc(OC)c(OC)c(OC)c3)CC2)cc1	none
C[C@H]1CN([C@@H](C)CO)C(=O)CCCn2cc(nn2)CO[C@H]1CN(C)S(=O)(=O)c1ccc2c(c1)OCCCO2	DENV2 CPE 30.8
O=C(NC1CCS(=O)(=O)C1)c1ccc(Br)s1 (centres undefined)	none (no result: SIRT5 block)
CC1=C/C(=N\Nc2ccccc2[N+](=O)[O-])CC(C)(C)C1	SIRT5 block 19.4 (no result: E-selectin induc)
CC(C)CC#Cc1ccc2c(c1)O[C@H](CN(C)C(=O)c1ccccc1F)[C@H](C)CN([C@H](C)CO)S2(=O)=O	none
Cc1c(C(=O)N2CCOCC2)c(S(=O)(=O)Nc2ccc(F)cc2)c(C)n1C	none (no result: E-selectin induc)
C[C@@H]1CCCCO[C@@H](CN(C)C)[C@H](C)CN([C@@H](C)CO)C(=O)c2cc(NC(=O)c3ccncc3)ccc2O1	none
COc1ccc(CN2CCNC(=O)C2CC(=O)NC2CCCCCCC2)cc1C (centres undefined)	none (no result: E-selectin induc)
CCCNC(=O)C[C@@H]1C[C@H]2c3cc(NS(=O)(=O)c4cccc(OC)c4)ccc3O[C@H]2[C@H](CO)O1	none
CN1C(=O)c2cc(NC(=O)C3CCCC3)ccc2OC[C@H]2O[C@H](CC(=O)NCCc3ccncc3)CC[C@@H]21	DENV2 CPE 28.6
C[C@@H]1CCCCO[C@H](CN(C)Cc2ccc(C(=O)O)cc2)[C@H](C)CN([C@@H](C)CO)C(=O)c2cc(NS(=O)(=O)c3cccs3)ccc2O1	DENV2 CPE inconclusive
COc1ccc2c3c([nH]c2c1)[C@@H](CO)N(CC1CC1)CC31CN(C(=O)C2CCOCC2)C1	none
O=C(C[C@H]1CC[C@H](NC(=O)C2CC2)[C@@H](CO)O1)NCc1ccccc1Cl	none
O=C(Nc1ccc(O)cc1)c1ccc2c(c1)C(=O)N(Cc1ccco1)C2=O	none (no result: E-selectin induc, SIRT5 block)
CCc1nc2nc(C)c(NS(=O)(=O)c3cccs3)c(=O)n2[nH]1	none (no result: E-selectin induc)
COCC(=O)N1[C@H](CO)[C@H](c2ccccc2-c2ccccc2)[C@@H]1C#N	DENV2 CPE 45
CC(C(=O)O)N(C(=O)c1ccccc1)c1ccc(F)cc1 (centres undefined)	SIRT5 block 26 (no result: E-selectin induc)
Cc1ccc(S(=O)(=O)N(C)C[C@@H]2Oc3cc(C#Cc4ccncc4)ccc3S(=O)(=O)N([C@@H](C)CO)C[C@H]2C)cc1	SIRT5 block 15 (no result: E-selectin induc)
COCC(=O)Nc1ccc2c(c1)OC[C@@H](C)N(Cc1cc(F)ccc1F)C[C@@H](C)[C@@H](OC)CN(C)C2=O	DENV2 CPE 30.8
CC1(C(=O)NCc2cc(F)cc(C(F)(F)F)c2)C=CC2(CCCCC2)N1C(=O)c1ccccc1 (centres undefined)	DENV2 CPE 100, SIRT5 block 24
COc1cc(CC(=O)OCC(=O)Nc2ccccc2C#N)cc(OC)c1OC	none
O=C(/C=C/c1ccc([N+](=O)[O-])cc1)Oc1ccc(/C=N/NC(=O)c2ccncc2)cc1	none (no result: E-selectin induc)
Cc1cccc(NS(=O)(=O)c2cc3c(cc2C)N(C)CCO3)c1	none (no result: E-selectin induc)
Cc1ccccc1S(=O)(=O)N1CC[C@@H]2[C@@H](CO)Nc3ccc(-c4ccc(F)cc4)cc3[C@@H]21	none (no result: SIRT5 block)
CCN(C[C@H]1[C@H](c2ccccc2)[C@@H](CO)N1C(C)=O)C(=O)c1cccc(F)c1	none (no result: SIRT5 block)
CCN(CC)S(=O)(=O)c1cccc(C(=O)c2c(C)cc3ccccn23)c1	none (no result: E-selectin induc)
O=C(c1cc(C2CC2)on1)N1CCN(C(c2ccccc2)c2ccccc2)CC1	DENV2 CPE 40.0 (no result: E-selectin induc, SIRT5 block)
Cc1nn(C(=O)c2nn(C)cc2Cl)c(C)c1Br	none
CCCCCCCc1nc2nc(C)c(Br)c(=O)n2[nH]1	none
COC(=O)CCc1c(C)nc(N)[nH]c1=O	none (no result: E-selectin induc, DENV2 CPE)
O=C(NC1(Cc2ccccc2)CCN(CCc2cccs2)C1=O)c1ccccc1 (centres undefined)	DENV2 CPE 72 (no result: SIRT5 block)
CC1(C)CC(=O)C2=C(C1)Nc1ccccc1NC2c1ccc(F)c(F)c1 (centres undefined)	DENV2 CPE 23
CN(Cc1ccccc1)CC1CCCN(CCc2ccccc2F)C1 (centres undefined)	DENV2 CPE 39 (no result: E-selectin induc)
CC(NC(=O)c1ccccc1NC(=O)CN1CCN(c2ccccc2O)CC1)c1ccccc1 (centres undefined)	none (no result: E-selectin induc)
Cc1ccc(S(=O)(=O)N(C)C[C@@H]2Oc3c(NS(=O)(=O)c4ccc(Cl)cc4)cccc3C(=O)N([C@@H](C)CO)C[C@@H]2C)cc1	none (no result: DENV2 CPE)
O=C(O)CCCNC(=O)/C(=C\c1ccc(Cl)cc1)NC(=O)c1ccccc1Br	none (no result: E-selectin induc)
Cc1[nH]c2ccccc2c1C(=O)C(=O)N1CCN(c2ccccc2Cl)CC1	SIRT5 block 34
C[C@@H]1CN([C@H](C)CO)C(=O)c2cc(NC(=O)NC3CCCCC3)ccc2O[C@@H](C)CCCCO[C@H]1CN(C)S(=O)(=O)c1ccc(Cl)cc1	SIRT5 block 15
